Results taken from ChEMBL document CHEMBL1144928, “Antimalarial activity of novel 1,2,5,6-tetraoxacycloalkanes and 1,2,5-trioxacycloalkanes” (J Med Chem, 2003).

Legend:
FM3A = assay: Compound was tested in vitro cytotoxicity against FM3A cell; assay type: functional, cell-based; settings: Mus musculus
Procedure, shortened: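 Cytotoxicity control used mouse mammary tumor FM3A cells in culture. The 50% inhibitory concentration (EC50) was determined by a previously reported protocol.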

Plasmodium falciparum [1] = assay: In vitro antimalarial activity against Plasmodium falciparum; assay type: functional, organism-based
Procedure, shortened: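 Tested against chloroquine-sensitive P. falciparum FCR-3 strain in culture. EC50 was determined by a previously reported protocol.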

[2] = (§1) Selectivity index was determined; assay type: functional
Procedure, shortened: (§2)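 Selectivity was calculated as the mean EC50 for FM3A cells divided by the mean EC50 for P. falciparum FCR-3.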

Mus musculus [3] = assay: Compound was tested in vitro Antimalarial activity against Plasmodium berghei in infected mice (Mus musculus) administered intraperitoneally; assay type: functional; settings: ip
Procedure, shortened: (§3)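 Mice infected with P. berghei NK 65 strain, in groups of five, were dosed once daily on days 0–3 with a range of concentrations in olive oil. Dosing was intraperitoneal or oral.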

Mus musculus [4] = assay: Compound was tested in vitro Antimalarial activity against Plasmodium berghei in infected mice (Mus musculus) administered per orally; assay type: functional; settings: po; procedure, shortened: as §3
Plasmodium falciparum [5] = assay: In vitro antimalarial activity against […]; assay type: functional, organism-based
[6] = as §1; assay type: functional; procedure, shortened: as §2; remark: listed apart in the source

Row | Compound | EC50 (FM3A) [µM] | EC50 (Plasmodium falciparum [1]) [µM] | Selectivity [2] | ED50 (Mus musculus [3]) [mg/kg] | ED90 (Mus musculus [3]) [mg/kg] | ED50 (Mus musculus [4]) [mg/kg] | ED90 (Mus musculus [4]) [mg/kg] | EC50 (Plasmodium falciparum [5]) [µM] | EC50 [6] [µM]
1 | c1ccc(C23OOC4(CCCCC4)OOC2C2CCC3C2)cc1 (stereo unspecified) [TETRACYCLOALKANES] | 11 | 0.45 | 24 | – | – | – | – | – | –
2 | C[C@@H]1CC[C@H]2[C@@H](C)C(=O)O[C@@H]3O[C@@]4(C)CC[C@@H]1[C@]32OO4 [ARTEMISININ] | – | – | 1000 | 5.4 | 13 | 32 | 89 | – | –
3 | c1ccc(C23OOC(C4CCCCC4)OOC2C2CCC3C2)cc1 (stereo unspecified) | – | – | 52 | 70 | > 100 | – | – | 0.21 | –
4 | CC1(C2OOC3C4CCC(C4)C3(c3ccccc3)OO2)CCCC1 (stereo unspecified) | 5.9 | 0.13 | 45 | – | – | – | – | – | –
5 | c1ccc(C23OOCCCOOC2C2CCC3C2)cc1 (stereo unspecified) | 45 | 0.19 | – | 13 | 50 | > 100 | – | – | 237
6 | CC1(CI)CCOC2(c3ccccc3)C3CCC(C3)C2OO1 (stereo unspecified) | 15 | 0.005 | 3000 | – | – | – | – | – | –
7 | CC1(CI)COC2(c3ccccc3)C3CCC(C3)C2OO1 (stereo unspecified) | 11 | 1 | 11 | – | – | – | – | – | –
8 | Fc1ccc(C2OOC3C4CCC(C4)C3(c3ccccc3)OO2)cc1 (stereo unspecified) | 11 | 1 | 11 | – | – | – | – | – | –
9 | CC1(CI)CCOOC2(c3ccccc3)C3CCC(C3)C2OO1 (stereo unspecified) | 11 | 0.15 | 73 | – | – | – | – | – | –
10 | c1ccc(C2OOC3C4CCC(C4)C3(c3ccccc3)OO2)cc1 (stereo unspecified) | 13 | 1.5 | 9 | – | – | – | – | – | –
